Experimental data: ChEMBL document CHEMBL2177098, “Synthesis and evaluation of novel ¹⁸F labeled 2-pyridinylbenzoxazole and 2-pyridinylbenzothiazole derivatives as ligands for positron emission tomography (PET) imaging of β-amyloid plaques” (J Med Chem, 2012); call rule not given here

Columns and labels:
[1] = Displacement of [125I]-IMPY from amyloid beta (1 to 42) fibrils after 2 hrs by gamma-counting analysis
Procedure, shortened: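 Competition binding with aggregated Aβ1-42 fibrils and [125I]IMPY (60000−100000 cpm/100 μL) in 0.05% BSA (1 mL total); inhibitors 10⁻⁴−10^−8.5 M in ethanol. Incubated 37 °C for 2 h, then GF/B vacuum filtration with PBS (0.02 M, pH 7.4) washes and γ counting. Three repeats; IC50 converted to Ki by Cheng−Prusoff.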

[2] = system: Stomach; assay: Drug uptake in ICR mouse stomach assessed per organ at 370 kBq/100 ul, iv at 60 mins by gamma-counting analysis; type: ADME, organism-based; settings: in vivo, 1 h
Procedure, shortened: (§1)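 Normal male ICR mice (5 weeks, about 20 g) received the ¹⁸F tracer in saline (370 KBq per 100 μL) by tail-vein injection. Groups of n = 5 were killed at 2, 10, 30 and 60 min. Organs were removed, weighed and γ-counted against diluted aliquots of the injectate, giving % dose per gram. Stomach and intestine were expressed per organ. The brain ratio is 2 min/60 min uptake. Values are mean ± SD.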

[3] = system: Lung; assay: Drug uptake in ICR mouse lung at 370 kBq/100 ul, iv at 60 mins by gamma-counting analysis; type: ADME, organism-based; settings: in vivo, 1 h
Procedure, shortened: (§2)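 Male ICR mice (5 weeks, about 20 g) got 18F tracer in saline (370 KBq per 100 μL) via tail vein; n = 5 per time point, killed at 2, 10, 30, 60 min. Organs weighed and γ-counted; percent dose per gram wet tissue from comparison with diluted injectate aliquots.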

[4] = system: Intestine; assay: Drug uptake in ICR mouse intestine assessed per organ at 370 kBq/100 ul, iv at 2 mins by gamma-counting analysis; type: ADME, organism-based; settings: in vivo
Procedure, shortened: (§3)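 Male ICR mice (5 weeks, about 20 g) got 18F tracer in saline (370 KBq per 100 μL) via tail vein; n = 5 per time point, killed at 2, 10, 30, 60 min. Organs removed and γ-counted against diluted injectate; expressed as % injected dose per organ.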

[5] = system: Intestine; assay: Drug uptake in ICR mouse intestine assessed per organ at 370 kBq/100 ul, iv at 10 mins by gamma-counting analysis; type: ADME, organism-based; settings: in vivo; procedure, shortened: as §3
[6] = system: Spleen; assay: Drug uptake in ICR mouse spleen at 370 kBq/100 ul, iv at 30 mins by gamma-counting analysis; type: ADME, organism-based; settings: in vivo, 0.5 h; procedure, shortened: as §2
[7] = system: Heart; assay: Drug uptake in ICR mouse heart at 370 kBq/100 ul, iv at 30 mins by gamma-counting analysis; type: ADME, organism-based; settings: in vivo, 0.5 h; procedure, shortened: as §2
[8] = system: Liver; assay: Drug uptake in ICR mouse liver at 370 kBq/100 ul, iv at 10 mins by gamma-counting analysis; type: ADME, organism-based; settings: in vivo; procedure, shortened: as §2
[9] = system: Liver; assay: Drug uptake in ICR mouse liver at 370 kBq/100 ul, iv at 2 mins by gamma-counting analysis; type: ADME, organism-based; settings: in vivo; procedure, shortened: as §2
[10] = system: Blood; assay: Drug uptake in ICR mouse blood at 370 kBq/100 ul, iv at 30 mins by gamma-counting analysis; type: ADME, organism-based; settings: in vivo, 0.5 h; procedure, shortened: as §2
[11] = system: Liver; assay: Drug uptake in ICR mouse liver at 370 kBq/100 ul, iv at 60 mins by gamma-counting analysis; type: ADME, organism-based; settings: in vivo, 1 h; procedure, shortened: as §2
[12] = system: Stomach; assay: Drug uptake in ICR mouse stomach assessed per organ at 370 kBq/100 ul, iv at 30 mins by gamma-counting analysis; type: ADME, organism-based; settings: in vivo, 0.5 h; procedure, shortened: as §3
[13] = system: Stomach; assay: Drug uptake in ICR mouse stomach assessed per organ at 370 kBq/100 ul, iv at 2 mins by gamma-counting analysis; type: ADME, organism-based; settings: in vivo; procedure, shortened: as §3
[14] = system: Brain; assay: Drug uptake in ICR mouse brain at 370 kBq/100 ul, iv at 10 mins by gamma-counting analysis; type: ADME, organism-based; settings: in vivo; procedure, shortened: as §2
[15] = system: Spleen; assay: Drug uptake in ICR mouse spleen at 370 kBq/100 ul, iv at 10 mins by gamma-counting analysis; type: ADME, organism-based; settings: in vivo; procedure, shortened: as §2
[16] = system: Spleen; assay: Drug uptake in ICR mouse spleen at 370 kBq/100 ul, iv at 60 mins by gamma-counting analysis; type: ADME, organism-based; settings: in vivo, 1 h; procedure, shortened: as §2
[17] = system: Stomach; assay: Drug uptake in ICR mouse stomach assessed per organ at 370 kBq/100 ul, iv at 10 mins by gamma-counting analysis; type: ADME, organism-based; settings: in vivo; procedure, shortened: as §3
[18] = system: Heart; assay: Drug uptake in ICR mouse heart at 370 kBq/100 ul, iv at 2 mins by gamma-counting analysis; type: ADME, organism-based; settings: in vivo; procedure, shortened: as §2
[19] = system: Heart; assay: Drug uptake in ICR mouse heart at 370 kBq/100 ul, iv at 60 mins by gamma-counting analysis; type: ADME, organism-based; settings: in vivo, 1 h; procedure, shortened: as §2
[20] = system: Brain; assay: Drug uptake in ICR mouse brain at 370 kBq/100 ul, iv at 60 mins by gamma-counting analysis; type: ADME, organism-based; settings: in vivo, 1 h; procedure, shortened: as §2
[21] = system: Intestine; assay: Drug uptake in ICR mouse intestine assessed per organ at 370 kBq/100 ul, iv at 30 mins by gamma-counting analysis; type: ADME, organism-based; settings: in vivo, 0.5 h; procedure, shortened: as §3
[22] = system: Spleen; assay: Drug uptake in ICR mouse spleen at 370 kBq/100 ul, iv at 2 mins by gamma-counting analysis; type: ADME, organism-based; settings: in vivo; procedure, shortened: as §2
[23] = system: Brain; assay: Ratio of drug uptake in brain at 2 mins to drug uptake in brain at 60 mins in ICR mouse at 370 KBq/100 ul, iv; type: ADME, organism-based; settings: in vivo; procedure, shortened: as §1
[24] = system: Liver; assay: Drug uptake in ICR mouse liver at 370 kBq/100 ul, iv at 30 mins by gamma-counting analysis; type: ADME, organism-based; settings: in vivo, 0.5 h; procedure, shortened: as §2
[25] = system: Brain; assay: Drug uptake in ICR mouse brain at 370 kBq/100 ul, iv at 30 mins by gamma-counting analysis; type: ADME, organism-based; settings: in vivo, 0.5 h; procedure, shortened: as §2
[26] = system: Kidney; assay: Drug uptake in ICR mouse kidney at 370 kBq/100 ul, iv at 60 mins by gamma-counting analysis; type: ADME, organism-based; settings: in vivo, 1 h; procedure, shortened: as §2
[27] = system: Bone; assay: Drug uptake in ICR mouse bone at 370 kBq/100 ul, iv at 60 mins by gamma-counting analysis; type: ADME, organism-based, Bone element; settings: in vivo, 1 h; procedure, shortened: as §2
[28] = system: Kidney; assay: Drug uptake in ICR mouse kidney at 370 kBq/100 ul, iv at 2 mins by gamma-counting analysis; type: ADME, organism-based; settings: in vivo; procedure, shortened: as §2
[29] = system: Heart; assay: Drug uptake in ICR mouse heart at 370 kBq/100 ul, iv at 10 mins by gamma-counting analysis; type: ADME, organism-based; settings: in vivo; procedure, shortened: as §2
[30] = system: Blood; assay: Drug uptake in ICR mouse blood at 370 kBq/100 ul, iv at 60 mins by gamma-counting analysis; type: ADME, organism-based; settings: in vivo, 1 h; procedure, shortened: as §2
[31] = system: Brain; assay: Drug uptake in wild type C57BL6 mouse brain at 370 KBq/100 ul after 1 hr by autoradiographic analysis; type: ADME, tissue-based; settings: in vitro
Procedure, shortened: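 Paraffin brain sections from 12-month-old male control C57BL6 mice were deparaffinized through xylene and graded ethanol, then held in PBS (0.2 M, pH 7.4) for 30 min. They were incubated with the ¹⁸F tracer (370 KBq per 100 μL) for 1 h at room temperature. Sections were washed in 40% EtOH, rinsed with water for 1 min, dried, and exposed to a phosphor plate for 2 h. The same sections were then stained with thioflavin S.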

[32] = system: Blood; assay: Drug uptake in ICR mouse blood at 370 kBq/100 ul, iv at 2 mins by gamma-counting analysis; type: ADME, organism-based; settings: in vivo; procedure, shortened: as §2
[33] = system: Brain; assay: Drug uptake in ICR mouse brain at 370 kBq/100 ul, iv at 2 mins by gamma-counting analysis; type: ADME, organism-based; settings: in vivo; procedure, shortened: as §2
[34] = system: Intestine; assay: Drug uptake in ICR mouse intestine assessed per organ at 370 kBq/100 ul, iv at 60 mins by gamma-counting analysis; type: ADME, organism-based; settings: in vivo, 1 h; procedure, shortened: as §3
[35] = system: Kidney; assay: Drug uptake in ICR mouse kidney at 370 kBq/100 ul, iv at 10 mins by gamma-counting analysis; type: ADME, organism-based; settings: in vivo; procedure, shortened: as §2
[36] = system: Bone; assay: Drug uptake in ICR mouse bone at 370 kBq/100 ul, iv at 2 mins by gamma-counting analysis; type: ADME, organism-based, Bone element; settings: in vivo; procedure, shortened: as §2
[37] = n-Octanol-PBS buffer partition coefficient, log D of the compound at 1.5 MBq after 3 mins at pH 7.4; type: physicochemical
Procedure, shortened: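 The tracer was partitioned between n-octanol and PBS by vortexing for 3 min at room temperature, then centrifuged for 5 min at 3000 rpm. Samples of the octanol (50 μL) and aqueous (500 μL) layers were counted. log D is the log of the octanol/PBS counts-per-gram ratio. The octanol layer was repartitioned until values were consistent. Measured in triplicate and repeated three times.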

[38] = system: Lung; assay: Drug uptake in ICR mouse lung at 370 kBq/100 ul, iv at 2 mins by gamma-counting analysis; type: ADME, organism-based; settings: in vivo; procedure, shortened: as §2
[39] = system: Lung; assay: Drug uptake in ICR mouse lung at 370 kBq/100 ul, iv at 30 mins by gamma-counting analysis; type: ADME, organism-based; settings: in vivo, 0.5 h; procedure, shortened: as §2
[40] = system: Blood; assay: Drug uptake in ICR mouse blood at 370 kBq/100 ul, iv at 10 mins by gamma-counting analysis; type: ADME, organism-based; settings: in vivo; procedure, shortened: as §2
[41] = system: Bone; assay: Drug uptake in ICR mouse bone at 370 kBq/100 ul, iv at 10 mins by gamma-counting analysis; type: ADME, organism-based, Bone element; settings: in vivo; procedure, shortened: as §2
[42] = system: Kidney; assay: Drug uptake in ICR mouse kidney at 370 kBq/100 ul, iv at 30 mins by gamma-counting analysis; type: ADME, organism-based; settings: in vivo, 0.5 h; procedure, shortened: as §2
[43] = system: Lung; assay: Drug uptake in ICR mouse lung at 370 kBq/100 ul, iv at 10 mins by gamma-counting analysis; type: ADME, organism-based; settings: in vivo; procedure, shortened: as §2
[44] = system: Bone; assay: Drug uptake in ICR mouse bone at 370 kBq/100 ul, iv at 30 mins by gamma-counting analysis; type: ADME, organism-based, Bone element; settings: in vivo, 0.5 h; procedure, shortened: as §2

CN(C)c1ccc(-c2nc3ccc(OCCOCCF)cc3s2)cn1
Ki [1]: 4.6 nM

CN(C)c1ccc(-c2nc3cc(OCC[18F])ccc3o2)cn1
Drug uptake [2]: 2.79 %ID
Drug uptake [3]: 1.79 % ID/g
Drug uptake [4]: 8.41 %ID
Drug uptake [5]: 21.45 %ID
Ki [1]: 2.7 nM
Drug uptake [6]: 1.6 % ID/g
Drug uptake [7]: 1.83 % ID/g
Drug uptake [8]: 10.72 % ID/g
Drug uptake [9]: 15.7 % ID/g
Drug uptake [10]: 1.89 % ID/g
Drug uptake [11]: 3.19 % ID/g
Drug uptake [12]: 2.54 %ID
Drug uptake [13]: 2.44 %ID
Drug uptake [14]: 3.41 % ID/g
Drug uptake [15]: 2.02 % ID/g
Drug uptake [16]: 1.32 % ID/g
Drug uptake [17]: 2.55 %ID
Drug uptake [18]: 5.95 % ID/g
Drug uptake [19]: 1.93 % ID/g
Drug uptake [20]: 1.47 % ID/g
Drug uptake [21]: 38.88 %ID
Drug uptake [22]: 3.22 % ID/g
Ratio [23]: 4.95
Drug uptake [24]: 4.39 % ID/g
Drug uptake [25]: 1.76 % ID/g
Drug uptake [26]: 1.82 % ID/g
Drug uptake [27]: 1.88 % ID/g
Drug uptake [28]: 8.48 % ID/g
Drug uptake [29]: 2.44 % ID/g
Drug uptake [30]: 2.06 % ID/g
Drug uptake [31]: Not Active
Drug uptake [32]: 3.57 % ID/g
Drug uptake [33]: 7.27 % ID/g
Drug uptake [34]: 37.02 %ID
Drug uptake [35]: 3.82 % ID/g
Drug uptake [36]: 2.08 % ID/g
logD at 0.05 h [37]: 3.53
Drug uptake [38]: 5.53 % ID/g
Drug uptake [39]: 1.85 % ID/g
Drug uptake [40]: 2.05 % ID/g
Drug uptake [41]: 1.27 % ID/g
Drug uptake [42]: 2.44 % ID/g
Drug uptake [43]: 2.58 % ID/g
Drug uptake [44]: 1.56 % ID/g
